Data taken from the RNAGym collection of RNA variant scans (doi:10.1126/science.aae0568).
Variants at the floor of the assay were thinned out.

B1: tRNA (parent)
chain: GUUCCGUUGGCGUAAUGGUAACGCGUCUCCCUCCUAAGGAGAAGACUGCGGGUUCGAGUCCCGUACGGAACG

Variants of: B1
Test: yeast fitness relative to wild type (ratio to wild type); higher = fitter; tRNA-Arg(CCU), competitive growth, 37 C, YPD
Method in brief: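 A pool of Saccharomyces cerevisiae strains, each with a tRNA-Arg(CCU) gene variant at the native genomic locus, was competed in YPD at 37°C for 24 hours across six parallel replicates. The variants had been chemically synthesised at a 3% per-site mutation rate over 69 sites, and gene amplicons before and after competition were read by 100-nucleotide paired-end sequencing. Darwinian fitness relative to wild type rested on changes in genotype frequencies. Genotypes required ≥ 100 starting reads, and estimates < 0.5 were set to 0.5.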

Question: With A20C A36U G39C G48A as the variant, how does the yeast fitness read?
Answer: The yeast fitness was no more than 0.5.

Question: Which yeast fitness does the source give for U19A C22G C24U C33G A36G here?
Answer: Its yeast fitness is 0.581.

Question: For U19C A20U C55A, which yeast fitness is on record?
Answer: The yeast fitness was no more than 0.5.

Question: With U19A C31G G44C as the variant, how does the yeast fitness read?
Answer: The yeast fitness was no more than 0.5.

Question: Which yeast fitness does the source give for A20G C24U G56A C66G here?
Answer: Its yeast fitness is no more than 0.5.

Question: Which yeast fitness does the source give for A20C G44A G56A here?
Answer: The yeast fitness was 0.544.

Question: Which yeast fitness does the source give for A20G C29G C49U G68A here?
Answer: Its yeast fitness is no more than 0.5.

Question: For A20C G68A A70C, which yeast fitness is on record?
Answer: Its yeast fitness is 0.522.

Question: With A20C C31U A40G G52C A65G as the variant, how does the yeast fitness read?
Answer: The yeast fitness was 0.551.

Question: With U19C G50A G56A as the variant, how does the yeast fitness read?
Answer: Its yeast fitness is 0.749.

Question: For A20C G68A, which yeast fitness is on record?
Answer: The yeast fitness was 0.843.

Question: With A20C C46A as the variant, how does the yeast fitness read?
Answer: Its yeast fitness is 1.04.

Question: With U19C C31G U35A C61A A69C as the variant, how does the yeast fitness read?
Answer: Its yeast fitness is 0.504.

Question: With A20G C33U G39A A57G U59C as the variant, how does the yeast fitness read?
Answer: Its yeast fitness is 0.517.

Question: With A20C C33A G41C C49G as the variant, how does the yeast fitness read?
Answer: The yeast fitness was 0.519.

Question: Which yeast fitness does the source give for U19A C34G A43C here?
Answer: The yeast fitness was 0.534.

Question: Which yeast fitness does the source give for A20C G25C A40U here?
Answer: Its yeast fitness is 0.605.

Question: With A20G U53C G56C as the variant, how does the yeast fitness read?
Answer: The yeast fitness was no more than 0.5.

Question: Which yeast fitness does the source give for U19G A65U here?
Answer: Its yeast fitness is 0.99.

Question: With U19C C31U C33G G41A C49G U54C U59C G63A as the variant, how does the yeast fitness read?
Answer: The yeast fitness was no more than 0.5.

Question: With A20G U54G A57U as the variant, how does the yeast fitness read?
Answer: Its yeast fitness is no more than 0.5.

Question: For A20G A21U A42C, which yeast fitness is on record?
Answer: Its yeast fitness is 0.547.

Question: For U19A C22U A40U G51C, which yeast fitness is on record?
Answer: Its yeast fitness is no more than 0.5.

Question: With A20C C29U C49G A70U as the variant, how does the yeast fitness read?
Answer: Its yeast fitness is no more than 0.5.

Question: With A20G A42C A70G as the variant, how does the yeast fitness read?
Answer: Its yeast fitness is 0.629.

Question: Which yeast fitness does the source give for A20G C22G C27G C30U C31G G51C here?
Answer: Its yeast fitness is no more than 0.5.

Question: With U19A G48A A65U as the variant, how does the yeast fitness read?
Answer: Its yeast fitness is 0.71.

Question: For A20G A40U G52A C55A, which yeast fitness is on record?
Answer: The yeast fitness was 0.529.

Question: Which yeast fitness does the source give for A20C C33U A37G A45U G48A G56C here?
Answer: Its yeast fitness is no more than 0.5.

Question: For A20C U28A, which yeast fitness is on record?
Answer: The yeast fitness was 0.672.

Question: For U19C A40G G48A, which yeast fitness is on record?
Answer: The yeast fitness was 0.718.

Question: For A20C U54C C55U, which yeast fitness is on record?
Answer: The yeast fitness was no more than 0.5.

Question: For U19C G38C G44C C46A, which yeast fitness is on record?
Answer: Its yeast fitness is 0.872.

Question: With U19C C27G C46U as the variant, how does the yeast fitness read?
Answer: The yeast fitness was 0.673.

Question: For U19A C34G A57U, which yeast fitness is on record?
Answer: The yeast fitness was no more than 0.5.

Question: Which yeast fitness does the source give for A20U A21U here?
Answer: Its yeast fitness is 0.61.

Question: For A20G C24G U32C G51A, which yeast fitness is on record?
Answer: Its yeast fitness is no more than 0.5.

Question: Which yeast fitness does the source give for U19C C33G A57G C61G A69G here?
Answer: Its yeast fitness is 0.65.

Question: With U19A C30U C31A G58A G67C as the variant, how does the yeast fitness read?
Answer: Its yeast fitness is no more than 0.5.

Question: Which yeast fitness does the source give for U19C A57G here?
Answer: Its yeast fitness is 0.945.

Question: With U19C A57C as the variant, how does the yeast fitness read?
Answer: Its yeast fitness is 0.594.

Question: For A20C C46G A70G, which yeast fitness is on record?
Answer: The yeast fitness was 0.668.

Question: With A20C C29U U32A as the variant, how does the yeast fitness read?
Answer: The yeast fitness was no more than 0.5.

Question: Which yeast fitness does the source give for A20C C61U here?
Answer: The yeast fitness was 0.806.

Question: For U19C C24U C30A, which yeast fitness is on record?
Answer: The yeast fitness was 0.631.

Question: For A20C C33U A37G C49G A57G, which yeast fitness is on record?
Answer: Its yeast fitness is no more than 0.5.

Question: For U19C A36U C62G, which yeast fitness is on record?
Answer: Its yeast fitness is 0.529.

Question: For A20C U54G, which yeast fitness is on record?
Answer: Its yeast fitness is 0.539.

Question: With U19G A20U C27G A36G as the variant, how does the yeast fitness read?
Answer: Its yeast fitness is no more than 0.5.

Question: With U19C A20C C31G A70C as the variant, how does the yeast fitness read?
Answer: The yeast fitness was no more than 0.5.

Question: With A20C U53A as the variant, how does the yeast fitness read?
Answer: Its yeast fitness is 0.767.

Question: With A20C C55G as the variant, how does the yeast fitness read?
Answer: The yeast fitness was 0.59.

Question: For A20G C33A A36C U47A, which yeast fitness is on record?
Answer: The yeast fitness was no more than 0.5.

Question: For U19A A45G G68C, which yeast fitness is on record?
Answer: The yeast fitness was no more than 0.5.

Question: For U19C C24G A37U U54G U64A, which yeast fitness is on record?
Answer: Its yeast fitness is no more than 0.5.

Question: For A20G C60U C62U, which yeast fitness is on record?
Answer: Its yeast fitness is no more than 0.5.

Question: Which yeast fitness does the source give for U19C A20C C24A G56A here?
Answer: The yeast fitness was no more than 0.5.

Question: Which yeast fitness does the source give for U19G C34A here?
Answer: Its yeast fitness is 0.87.

Question: Which yeast fitness does the source give for U19A C49A here?
Answer: The yeast fitness was 0.642.

Question: For U19A C49U, which yeast fitness is on record?
Answer: The yeast fitness was 1.03.

Question: Which yeast fitness does the source give for U19G C22U A70U here?
Answer: Its yeast fitness is 0.746.

Question: With A20C C34A A37G C46A as the variant, how does the yeast fitness read?
Answer: Its yeast fitness is 0.541.

Question: For A20C C31A G48A U59C, which yeast fitness is on record?
Answer: The yeast fitness was no more than 0.5.

Question: With U19G C24G as the variant, how does the yeast fitness read?
Answer: The yeast fitness was 0.553.

Question: For A20G A40C, which yeast fitness is on record?
Answer: Its yeast fitness is 0.803.

Question: Which yeast fitness does the source give for A20G A40U here?
Answer: The yeast fitness was 0.92.

Question: Which yeast fitness does the source give for U19A U28A C31G A43G A45G here?
Answer: Its yeast fitness is no more than 0.5.

Question: With U19G G38C A57U as the variant, how does the yeast fitness read?
Answer: The yeast fitness was 0.552.

Question: For U19C C66U, which yeast fitness is on record?
Answer: The yeast fitness was 0.855.

Question: Which yeast fitness does the source give for U19G G58C G67C here?
Answer: Its yeast fitness is 0.61.

Question: With U19A C49A U54G U59A G63C A69G as the variant, how does the yeast fitness read?
Answer: The yeast fitness was no more than 0.5.

Question: With U19C G25A G44C U47A as the variant, how does the yeast fitness read?
Answer: The yeast fitness was no more than 0.5.

Question: Which yeast fitness does the source give for U19A C30U G38C here?
Answer: The yeast fitness was 0.694.

Question: Which yeast fitness does the source give for U19C U26C C27A C30G U54A G56A here?
Answer: The yeast fitness was no more than 0.5.

Question: For U19C A40C G41C, which yeast fitness is on record?
Answer: The yeast fitness was 0.594.

Question: With A20C A45C as the variant, how does the yeast fitness read?
Answer: Its yeast fitness is 0.843.

Question: For U19A G23C C30G U47A, which yeast fitness is on record?
Answer: The yeast fitness was 0.594.

Question: For A20C C29U C49G, which yeast fitness is on record?
Answer: The yeast fitness was 0.612.

Question: For A20G C46U A70U, which yeast fitness is on record?
Answer: The yeast fitness was 0.878.

Question: With A20G C30U C46A G63U as the variant, how does the yeast fitness read?
Answer: Its yeast fitness is no more than 0.5.

Question: Which yeast fitness does the source give for A20C G38A U53A here?
Answer: The yeast fitness was no more than 0.5.

Question: For U19C C27A C46A A70C, which yeast fitness is on record?
Answer: Its yeast fitness is no more than 0.5.

Question: For A20G U47C G50C, which yeast fitness is on record?
Answer: The yeast fitness was no more than 0.5.
